In the library only some 2.9% were active in any assay of this set; here they are far more common.
Efflux pump mplx = blocks antifungal efflux pumps in multiplex yeast assay; S. cerevisiae Candida pump triplex, Nile Red efflux; inhibition, % at 10 µM; 0.44% of 330,000 active; AID 485275;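 active = plate passing quality check with inhibition over a set limit, or well fluorescence over plate mean plus 4 SD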;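 also: Nile Red retained in pooled yeast measured as flow cytometry median fluorescence; higher means more Nile Red kept so more efflux inhibition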
MC4R antagonist = antagonists of human melanocortin 4 receptor (MC4R) | P32245 | MC4R-expressing cells, MTII-stimulated cAMP, LANCE TR-FRET | inhibition, % at 6.5 µM | 0.48% of 360,000 active | AID 540295;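 active = inhibition above its plate's cutoff, the mean of tested wells on that plate plus 3 SD, cut at about 29% in these data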
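Assay system: U2OS-MC4R stable cell line; Also added: Melanotan II; Technique: Eu-cAMP/anti-cAMP TR-FRET, emission 671 nm; Times: 30-min compound, 1-h challenge, 1-h detection, room temperature.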
Calb FLC = affects C. albicans growth with fluconazole; C. albicans CaCi-2 (fluconazole-resistant clinical isolate) + fluconazole, Alamar Blue growth, 48 h; growth inhibition, % (test concentration not listed); 0.57% of 300,000 active; AID 1979;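 active = growth inhibition above about 58% in most replicates, limit read from the data, passing the limit was not always enough; inconclusive = exactly half the replicates above a set limit; inactive = most replicates below a set limit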;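 also: all wells also contain fluconazole at 8 µg/ml as a sub-toxic cotreatment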
MC4R barr agon = agonists of human melanocortin 4 receptor (MC4R) beta-arrestin; 0.98% of 360,000 active; U2OS MC4R beta-arrestin complementation, luminescence; percent of melanotan II response, DMSO zero; P32245; activation, % at 8.9 µM;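 active = activation above a per-plate cutoff, the mean activation of sample wells on that plate plus 3 SD, cut at about 8% in these data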
GalR3 antag = blocks the human galanin receptor 3 | 0.44% of 360,000 active | HEK293 GalR3-CNG cAMP membrane potential fluorescence; galR3 body fused to GalR1 C-terminus | AID 651719 | inhibition, % at 3 µM;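 active = inhibition above the screen-wide average plus 3 SD, cut at about 13% in these data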;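 also: forskolin and galanin both at EC90 stimulate the cells; cAMP rise reported by CNG channel membrane potential dye signal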
Target sequence (O60755 1-299 limits assumed): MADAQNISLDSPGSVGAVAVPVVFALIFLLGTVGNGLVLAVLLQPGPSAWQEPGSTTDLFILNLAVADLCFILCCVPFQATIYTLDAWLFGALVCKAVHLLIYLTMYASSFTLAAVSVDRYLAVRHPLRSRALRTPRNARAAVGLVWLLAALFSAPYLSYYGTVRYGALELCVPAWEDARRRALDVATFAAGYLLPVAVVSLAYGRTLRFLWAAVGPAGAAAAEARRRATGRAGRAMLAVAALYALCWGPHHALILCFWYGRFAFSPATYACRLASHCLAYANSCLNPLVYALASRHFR
TAG inh = triacylglycerol accumulation inhibition; H9c2 cells, Nile Red lipid (TAG) fluorescence; cells loaded with 200 µM oleic acid; inhibition, % at 12.5 µM; AID 651582; 0.66% of 230,000 active;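 active = pattern-corrected inhibition of lipid staining of at least 50% with the nuclear-stain viability signal not falling by more than 50%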
GalR3 conf = GalR3 (human) antagonism, confirmation; shares compounds with GalR3 antag; HEK293 GalR3 CNG cAMP biosensor, membrane potential fluorescence; galR3 fused to GalR1 carboxy tail; challenged with forskolin and galanin at EC90; inhibition, % at 3 µM; 59% of 1,600 active;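 active = inhibition above the primary screen's cutoff, the mean inhibition of all screened compounds plus 3 SD, cut at about 13% in these data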
HEK-CNG parental = parental cell agonism counter-screen for GalR3 antagonists; shares compounds with GalR3 antag; 10% of 1,600 active; activation, % at 3 µM; HEK293-CNG parental cells, cAMP membrane potential fluorescence; normalised: DMSO wells 0%, forskolin wells 100%; in the data active = activation above about 1.3%
Hits are given with their value.

`CCn1ncc(C2=NOC(C(=O)NCc3ccccc3)C2)c1C` (stereo not given) gave Efflux pump mplx inactive, MC4R antagonist inactive, Calb FLC inactive, MC4R barr agon inactive, GalR3 antag 16.0, GalR3 conf 24.8 and HEK-CNG parental inactive.
For O=C(N[C@H](C(=O)N1CCC[C@H]1C(=O)NCc1ccccc1)c1ccccc1)c1ccc(Cl)cc1Cl the results were GalR3 antag inactive.
`Cc1cc(=O)oc2cc(OCC(=O)NCCc3c[nH]c4ccc(F)cc34)ccc12` gave Efflux pump mplx inactive, MC4R antagonist inactive, Calb FLC inactive, MC4R barr agon inactive and GalR3 antag inactive.
Screening CC1(C)CC2CC(C)(CN2S(=O)(=O)c2ccc(C(=O)Nc3ccc(S(=O)(=O)N4CCOCC4)cc3)cc2)C1 (stereo not given) returned Efflux pump mplx inactive, MC4R antagonist inactive, Calb FLC inactive, MC4R barr agon inactive, GalR3 antag 87, TAG inh inactive, GalR3 conf 118 and HEK-CNG parental inactive.
For CC(=O)c1c(N2CCCCC2)nc(=S)n(-c2ccccc2)c1C the results were Efflux pump mplx inactive, MC4R antagonist inactive, Calb FLC inactive, MC4R barr agon inactive, TAG inh inactive, GalR3 conf inactive and HEK-CNG parental inactive.
For O=C(COC(=O)c1n[nH]c2ccccc12)Nc1ccc(S(=O)(=O)N2CCCC2)cc1 the results were Efflux pump mplx inactive, MC4R antagonist inactive, MC4R barr agon inactive, GalR3 antag 104, TAG inh inactive, GalR3 conf 110 and HEK-CNG parental inactive.
`COc1ccc(C)cc1NC(=O)c1ccc(NS(=O)(=O)c2cccc3cccnc23)cc1` gave Efflux pump mplx inactive, MC4R antagonist inactive, Calb FLC inactive, MC4R barr agon inactive, GalR3 antag 51, TAG inh inactive, GalR3 conf 85 and HEK-CNG parental inactive.
`COc1ccc(/C=N/OCC(=O)NC(c2ccccc2)c2ccccc2)cc1OC` gave Efflux pump mplx inactive, MC4R antagonist inactive, Calb FLC inactive, MC4R barr agon inactive, GalR3 antag 89, TAG inh inactive, GalR3 conf 100 and HEK-CNG parental inactive.
`Cc1ccc(S(=O)(=O)N2CCOCC2)cc1NC(=O)COC(=O)c1cc[n+]([O-])cc1` gave Efflux pump mplx inactive, MC4R antagonist inactive, MC4R barr agon inactive, GalR3 antag inactive and TAG inh inactive.
Screening CCOC(=O)CCCCC(=O)c1[nH]c(=O)[nH]c1CSc1nnc2c3ccccc3n(C(C)C)c2n1 returned Efflux pump mplx inactive, MC4R antagonist inactive, Calb FLC inactive, MC4R barr agon inactive, GalR3 antag 31, GalR3 conf 18 and HEK-CNG parental inactive.
`Cc1onc(-c2ccccc2)c1C(=O)NC(=S)NNC(=O)c1ccc(O)cc1` gave Efflux pump mplx inactive, MC4R antagonist inactive, Calb FLC inactive, MC4R barr agon inactive, GalR3 conf inactive and HEK-CNG parental inactive.
For O=C(O)CCc1ccc(-c2cccs2)n1CC(=O)Nc1ccccc1C(F)(F)F the results were Efflux pump mplx inactive, MC4R antagonist inactive, Calb FLC inactive, MC4R barr agon inactive, GalR3 antag 15, TAG inh inactive, GalR3 conf inactive and HEK-CNG parental inactive.
For COC(=O)[C@]12C[C@H](CC(=O)N3CCN(C(=O)C4CC4)CC3)C(=O)N(CCC3=CCCCC3)C1=C[C@H](COCc1ccccc1)O[C@@H]2C the results were GalR3 antag inactive.
Screening CCCC(C)(C)C(=O)N1CCC1(C)C(=O)NS(=O)(=O)c1cccc(Cl)c1 (stereo not given) returned MC4R antagonist inactive, MC4R barr agon inactive, GalR3 antag inactive and TAG inh inactive.
`CC(C)NC(=O)N(C)C[C@@H]1Oc2cc(Br)ccc2S(=O)(=O)N([C@@H](C)CO)C[C@H]1C` gave MC4R antagonist inactive, MC4R barr agon inactive, GalR3 antag inactive and TAG inh inactive.
